# Activity calls are given as the source filed them. Cut-off read from the data, not from the text of the source, unless noted: active = inhibition above about 31%; inactive = the rest.
# Legend:
# [1] = HUVEC growth inhibition – cell-based, human, primary screen (AID 575;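 active = viability at or below 30% in both replicate assays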;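 note: 100% = median of untreated cell wells with 0.1% DMSO on each plate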); settings: HUVEC proliferation, CellTiter-Glo luminescence, 72 h; at 10 µM; stronger effect = lower value
# Procedure, shortened: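 Timing: 72 h treatment at 37 °C; material: HUVEC primary cells; technique: CellTiter-Glo luminescence measuring cellular ATP; controls: vehicle and MePR control wells; measure: percent of median DMSO-control luminescence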
# [2] = growth inhibitors of H69AR lung tumor, primary screen, human, duplicate replicates (AID 580;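 active = viability at or under a set limit in both replicates, limit being median viability minus 3 SD, cut at about 48% in these data, passing the limit was not always enough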;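 note: 100% = mean luminescence of untreated wells and 0% = no signal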); settings: H69AR lung tumor cells viability, ATP luminescence, 72 h; at 10 µM; stronger effect = lower value
# [3] = reversal of MRP1-mediated doxorubicin resistance, pilot screen, H69AR cells, doxorubicin co-treatment (AID 601;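 active = viability loss from added drug above about 55%, and viability with drug at most 40%, in both replicates, limit read from the data, passing the limit was not always enough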); settings: CellTiter-Glo, 72 h, at 10 µM; for differential viability (reversal): stronger effect = higher value
# [4] = 384-well plate pilot, post-Golgi transport modulator project, inhibition of yeast transport mutant growth (AID 636); settings: absorbance 615 nm, about 18 h, stronger effect = higher value
# [5] = growth suppression of yeast trafficking mutant, preliminary HTS, modulators of trafficking downstream of Golgi apparatus project, 1536-format plate, OD 615 nm (AID 637; in the data active = inhibition above about 30%); settings: yeast transport mutant growth, absorbance 615 nm, 18 h; stronger effect = higher value
# [6] = H69AR cells + 2 uM doxorubicin, measured here: viability with 2 uM doxorubicin, stronger effect = lower value
# [7] = H69AR cells, compound alone cytotoxicity
Compound,viability [1],viability [2],differential viability (reversal) ([3]; H69AR cells + 2 uM doxorubicin),"viability [3, 6]","viability [3, 7]",inhibition [4],inhibition [5]
COc1ccc(OC)c(Nc2ncnc3c2cnn3-c2ccccc2)c1,99.3% (inactive),90.5% (inactive),1.97% (inactive),88.5%,90.5%,-4.67% (inactive),-5.87% (inactive)
CN(Cc1cnn(C)c1)C(=O)c1cc2ccccc2oc1=O,114% (inactive),103% (inactive),13.3% (inactive),89.9%,103%,-5.66% (inactive),2.06% (inactive)
CCn1c(SCc2cccc(C(F)(F)F)c2)nnc1-c1ccco1,93.9% (inactive),90.1% (inactive),9% (inactive),81.1%,90.1%,-5.2% (inactive),-0.16% (inactive)
CC(=O)Nc1ccc2nc(-c3cccnc3)[nH]c2c1,98.6% (inactive),80.7% (inactive),-11.3% (inactive),92%,80.7%,3.51% (inactive),11.1% (inactive)
c1ccc(CNC2=NCCC2)nc1,102% (inactive),101% (inactive),3.93% (inactive),96.8%,101%,-0.91% (inactive),-7.46% (inactive)
CCCC(=O)N1CCN(c2ccc(NC(=O)c3ccc(Br)o3)cc2)CC1,125% (inactive),104% (inactive),3.6% (inactive),101%,104%,1.58% (inactive),-2.22% (inactive)
COC(=O)c1[nH]c(C)c(/C(O)=C2\C(=O)C(=O)N(CCCN3CCOCC3)C2c2ccccn2)c1C (configuration not stated),109% (inactive),104% (inactive),7.94% (inactive),96.1%,104%,-0.53% (inactive),-4.6% (inactive)
CCOc1ccccc1C(=O)NCc1ccc2c(c1)OCO2,88.2% (inactive),67.4% (inactive),-20.6% (inactive),88.1%,67.4%,-7.73% (inactive),3.02% (inactive)
CC(=O)N1C(=O)c2cccc3cccc(c23)C(=O)N1C(C)=O,96.1% (inactive),91.8% (inactive),-1.27% (inactive),93%,91.8%,-1.05% (inactive),-1.43% (inactive)
Cc1ccc(OCc2nnc(SCC(=O)N3CCOCC3)n2C)cc1,102% (inactive),106% (inactive),17.4% (inactive),88.5%,106%,-0.93% (inactive),-6.35% (inactive)
Cc1ccc2nsnc2c1S(=O)(=O)N1CCN(Cc2ccc3c(c2)OCO3)CC1,91% (inactive),91% (inactive),1.65% (inactive),89.3%,91%,-3.03% (inactive),2.86% (inactive)
COc1ccc(CN(C)CC(=O)c2c(N)n(Cc3ccccc3)c(=O)n(C)c2=O)c(OC)c1,96.4% (inactive),93.9% (inactive),10.3% (inactive),83.6%,93.9%,-3.25% (inactive),6.51% (inactive)
CCCC(=O)Nc1ccccc1-c1nnn(CC(=O)Nc2ccc(OC)cc2)n1,73.8% (inactive),83.1% (inactive),-14.1% (inactive),97.2%,83.1%,-3.33% (inactive),5.4% (inactive)
O=C(Cc1ccc(S(=O)(=O)N2CCCC2)s1)Nc1nc2c(s1)CCCC2,66.3% (inactive),95.7% (inactive),1% (inactive),94.7%,95.7%,-1.17% (inactive),-6.83% (inactive)
Cc1ccccc1NC(=O)c1ccc(NC(=O)c2ccco2)cc1,102% (inactive),80.7% (inactive),1.25% (inactive),79.4%,80.7%,-6.84% (inactive),-4.6% (inactive)
CC(C)[C@H](NC(=O)OC(C)(C)C)c1nnc(S(=O)(=O)Cc2c(F)cccc2Cl)o1,69.5% (inactive),1.65% (active),0.065% (inactive),1.58%,1.65%,-2.76% (inactive),9.02% (inactive)
O=C(Nc1ccc(S(=O)(=O)NCCc2ccccc2)cc1)c1ccc(Br)o1,72.4% (inactive),108% (inactive),16.8% (inactive),91.5%,108%,-1.32% (inactive),-6.35% (inactive)
c1ccc(OCCOc2ncnc3sccc23)cc1,100% (inactive),98.7% (inactive),7% (inactive),91.7%,98.7%,-0.26% (inactive),-1.75% (inactive)
Cc1c(C(=O)NCc2ccccn2)oc2ccccc12,99.6% (inactive),106% (inactive),25.7% (inactive),80.5%,106%,-0.92% (inactive),17.9% (inactive)
CCOC(=O)CSC1=Nc2ccccc2C2=NC(CC(=O)NCc3cccs3)C(=O)N12 (configuration not stated),81.9% (inactive),91.7% (inactive),5.7% (inactive),86%,91.7%,-6.75% (inactive),-5.56% (inactive)
O=C(Nc1ccccc1)N(Cc1cccnc1)Cc1ccco1,86.1% (inactive),96.8% (inactive),12.7% (inactive),84.1%,96.8%,-4.74% (inactive),1.75% (inactive)

Compound,viability [1],viability [2],differential viability (reversal) ([3]; H69AR cells + 2 uM doxorubicin),"viability [3, 6]","viability [3, 7]",inhibition [4],inhibition [5]
CCS(=O)(=O)N1CCC(C(=O)NCc2cccs2)CC1,87.2% (inactive),99.3% (inactive),9.73% (inactive),89.6%,99.3%,-1.04% (inactive),-3.02% (inactive)
CCOc1ccc(OCC)c(NC(=O)C2CCN(c3ncccn3)CC2)c1,105% (inactive),86.1% (inactive),-12.5% (inactive),98.5%,86.1%,-3.47% (inactive),-2.06% (inactive)
COc1ccc(S(=O)(=O)NC(CC(=O)NCc2ccco2)c2ccco2)cc1 (configuration not stated),99.7% (inactive),103% (inactive),22.1% (inactive),81.3%,103%,-2.08% (inactive),4.29% (inactive)
O=S(=O)(NCCc1ccncc1)c1cc(Br)ccc1F,97.5% (inactive),98.2% (inactive),13.4% (inactive),84.8%,98.2%,-3.9% (inactive),13.5% (inactive)
COc1cc2c(cc1OC)CN(C(=O)COc1ccc(C#N)cc1)CC2,93% (inactive),84.8% (inactive),-12% (inactive),96.8%,84.8%,0.52% (inactive),-4.44% (inactive)
Cc1nn(CC(O)Cn2c3c(c4ccccc42)CCN(C)C3=O)c(C)c1Br (configuration not stated),52.8% (inactive),69.8% (inactive),-12.1% (inactive),81.9%,69.8%,-4% (inactive),-2.54% (inactive)
CCOC(=O)NC(=O)CSc1nnc(C)s1,115% (inactive),105% (inactive),8.07% (inactive),96.5%,105%,-4.08% (inactive),3.65% (inactive)
Cn1c(=O)c(=O)n(C)c2cc(S(=O)(=O)N3CCN(c4cccc(C(F)(F)F)c4)CC3)ccc21,73% (inactive),93.3% (inactive),-1% (inactive),94.3%,93.3%,0.4% (inactive),3.02% (inactive)
CCOC(=O)CSc1nnc(CNC(=O)c2ccc(S(=O)(=O)N3CCCC3)cc2)n1C,99.1% (inactive),112% (inactive),28.2% (inactive),84%,112%,-2.6% (inactive),0.63% (inactive)
COc1ccc(N(CC(=O)Nc2ccccc2SC)S(C)(=O)=O)cc1OC,113% (inactive),98.2% (inactive),7.5% (inactive),90.7%,98.2%,-2.63% (inactive),1.75% (inactive)
COc1nc(OC)nc(N2CCC(NC(=O)C(Cc3ccc(C(C)C)cc3)NC(C)=O)CC2)n1 (configuration not stated),110% (inactive),64.4% (inactive),-3.67% (inactive),68%,64.4%,-7.5% (inactive),1.59% (inactive)
O=C(Cc1cccs1)NCc1ccc(F)cc1,98% (inactive),99.6% (inactive),5.21% (inactive),94.4%,99.6%,-3.6% (inactive),3.33% (inactive)
COc1ccc(C(=O)N2CCN(C(=O)c3ccco3)CC2)cc1OC,87.2% (inactive),95.9% (inactive),4.87% (inactive),91.1%,95.9%,-5.73% (inactive),0.32% (inactive)
O=C(COc1ccccc1Cl)N1CCCC1,105% (inactive),91.9% (inactive),-0.435% (inactive),92.3%,91.9%,2.24% (inactive),-4.6% (inactive)
O=C(O)c1cnn2c1NC(c1ccc(F)cc1)CC2C(F)(F)F (configuration not stated),90.8% (inactive),97.6% (inactive),9.29% (inactive),88.3%,97.6%,-6.32% (inactive),4.92% (inactive)
O=C(Cn1c(=O)[nH]c2ccsc2c1=O)N1CCN(c2ccc(F)cc2)CC1,91% (inactive),87.2% (inactive),1.24% (inactive),86%,87.2%,-1.84% (inactive),4.6% (inactive)
Cc1cc(C)c(C#N)c(SCc2ccc(C#N)cc2)n1,44.7% (inactive),68.5% (inactive),-7.06% (inactive),75.6%,68.5%,-2.27% (inactive),-2.86% (inactive)
Cc1noc(NS(=O)(=O)c2ccc(NC(=O)CCC3CCCC3)cc2)c1C,88.9% (inactive),94% (inactive),11.6% (inactive),82.4%,94%,-4.03% (inactive),-0.16% (inactive)
O=C1CCCc2nc(N3CCCCC3)sc21,88.9% (inactive),82.8% (inactive),-6.74% (inactive),89.6%,82.8%,-0.27% (inactive),-0.95% (inactive)
CCOC(=O)N1CCN(C(=O)C(NS(=O)(=O)c2cccc3nsnc23)c2ccccc2)CC1 (configuration not stated),100% (inactive),94.2% (inactive),-6.95% (inactive),101%,94.2%,-3.38% (inactive),-0.63% (inactive)

# Reference: PubChem BioAssay
